High-throughput results deposited in PubChem BioAssay by Johns Hopkins Ion Channel Center.
Hits are enriched below; roughly 2.3% of the tested compounds scored in any of these assays.
TRPC6 activator: mouse TRPC6 channel activators, primary screen, cell-based, HEK293, membrane potential dye. Short transient receptor potential channel 6 (Mus musculus), Q61143. HEK293-TRPC6 membrane potential dye fluorescence; hits give high values. B-score at 10 µM. hit rate 0.13% among 310,000;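 active = B-score of the integrated fluorescence ratio above library mean plus 3 SD, and starting fluorescence ratio within library mean plus 5 SD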;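 also: higher score means more depolarization so channel activation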
TRPC4 potent: positive allosteric modulators of TRPC4, primary screen, cell-based, mouse TRPC4beta, HEK293 mu-opioid, Fluo-4 calcium; DAMGO EC20, Fluo-4 Ca2+ flux; hits give high values; hit rate 0.42% among 310,000; B-score at 10 µM;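 active = B-score of calcium response area above 5 SD of library B-scores, with initial fluorescence ratio within 5 SD of library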;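 also: B-score of integrated fluorescence ratio over time as area under calcium response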
TRPC4 block: inhibitors of mouse TRPC4 channel, primary screen, Fluo4 calcium, HEK293 TRPC4beta/mu-opioid cells; AID 2247, 2010; B-score at 10 µM; hit rate 0.39% among 300,000; DAMGO-evoked Fluo4 calcium flux; hits give low values; Short transient receptor potential channel 4 (Mus musculus), Q9QUQ5;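 active = B-score over 3 SD under the library average, no early fluorescence shift, positive overall ratio signal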
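Assay system: Stable TRPC4beta/mu-opioid receptor HEK293 cells | Reagent: DAMGO in two steps, submaximal then maximal | Compound dosing: Single concentration per test compound | Signal: Fluo4 Ca2+ flux fluorescence | Evaluation: Per-well B score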
TRPC6 inh: mouse TRPC6 channel inhibitors, primary screen, cell-based, HEK293, membrane potential dye. Short transient receptor potential channel 6 (Mus musculus), Q61143. ACh-evoked depolarization; hits give low values. B-score at 10 µM. hit rate 1.1% among 310,000. AID 2553, 2010;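 active = B-score under library mean minus 3 SD, initial fluorescence not abnormally high, positive integrated signal ratio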;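 also: B-score derived from integrated fluorescence ratio over the kinetic read; more negative B-score means stronger inhibition of depolarization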
TRPC4 agonist: activators of mouse TRPC4 channel, primary screen, Fluo4 calcium, HEK293 TRPC4beta/mu-opioid cells; Short transient receptor potential channel 4 (Mus musculus), Q9QUQ5; Fluo4 calcium fluorescence; hits give high values; B-score at 10 µM; hit rate 0.49% among 310,000;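 active = B-score above 5 SD of library B-scores, and initial fluorescence ratio not above library mean plus 5 SD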;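 also: positive B-score marks a calcium rise read as TRPC4 activation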
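System: HEK293 cells stably co-expressing mouse TRPC4beta and mu-opioid receptor; Schedule: Fluo4 dye loading 45 min at room temperature, 110 s recording; Detection: Fluo4 fluorescence, kinetic; Evaluation: B-scored integrated calcium fluorescence ratio; Controls: buffer (low) and maximal DAMGO (high).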
Starred values were filed as active, the others as inactive; i = inactive.

SMILES | TRPC6 activator | TRPC4 potent | TRPC4 block | TRPC6 inh | TRPC4 agonist
CN1CCN(C/C(=C2/N=C(c3ccccc3)OC2=O)N(C)C)CC1 | i | 13* | i | i | i
CCCn1c(CCNC(=O)c2ccco2)nc2ccccc21 | i | i | i | i | i
CCCCCN1C2=NCCN2c2ccccc21 | i | i | -6* | i | i
CCn1c(=O)n(CCOC)c(=O)c2c3c(sc21)CCCC3 | i | i | -6* | i | i
CC(C)CN1CCC(=O)N([C@H](CSc2ccc(Br)cc2)Cc2ccccc2)CC1 | i | i | i | i | i
COc1cc(/C=C2\SC(=O)N(c3ccccc3Cl)C2=O)cc([N+](=O)[O-])c1O | i | i | -9* | i | i
Cc1cc(C)c2cc3c(N)c(C(=O)N4CCOCC4)sc3nc2c1 | i | i | i | i | i
COCCN1CC(O)=C(c2nc3ccccc3c(=O)[nH]2)C1=N | i | i | i | i | i
CCn1ccnc1CN1CCC(n2nccc2NC(=O)CCc2ccccc2)CC1 | i | i | i | i | i
CCC(C)n1c(SCC(=O)Nc2cc(C)on2)nc2ccccc2c1=O (centres undefined) | i | i | i | i | 44*
NC(=O)c1nsc(C(=O)N(c2ccc3c(c2)OCCO3)C(C(=O)NCC2CCCO2)c2ccc(F)cc2)c1N (centres undefined) | i | i | i | i | i
CCCN1C2=NCCN2c2cc(C)c(C)cc21 | i | i | -7* | i | i
CCOC(=O)c1nnc(-c2ccccc2)nc1NCc1ccccc1 | i | i | i | i | i
CCN1CCN(C(=O)c2cc(-c3ccc(Cl)s3)nc3ccccc23)CC1 | i | 18* | i | i | i
COc1ccc(F)cc1CSc1nnnn1-c1ccc(O)cc1 | i | i | -5* | i | i
O=C(CCCn1cncn1)N1CCCC(N2CCN(c3ccccc3F)CC2)C1 (centres undefined) | i | i | i | i | i
COc1cc(OC)cc(C(=O)NC2CCCN(Cc3ccc(Cl)cc3)C2)c1 (centres undefined) | i | i | i | i | 92*
N#C/C(=C/c1cccn1-c1cccc(C(=O)O)c1)c1ccc(Cl)cc1 | i | i | -6* | i | i
COc1ccc(/C=C/C(=O)NCC(=O)N2CCC(N(C)CCN3CCOCC3)CC2)cc1OC | i | i | i | i | i
C=CCn1cc(C(=O)OCC)c(=O)c2cc(F)c(F)cc21 | i | i | i | i | i
CN(CCOc1ccc(Cl)cc1)CC(O)c1ccccc1 (centres undefined) | i | i | i | i | 126*
Cc1cc(C)c2nc(N3CCC(C(=O)NCC4CCCO4)CC3)sc2c1 (centres undefined) | i | i | i | i | i
Cc1c(Cl)cccc1N=C(N)N=C(N)N | i | i | i | i | 51*
COc1ccccc1N=CC1=C(O)CC(c2ccccc2)CC1=O (centres undefined) | i | i | i | i | i
CCn1c(N2CCN(S(=O)(=O)c3ccccc3C(F)(F)F)CC2)nc2ccccc21 | i | i | i | i | 119*
CCC(C)NC(C(=O)Nc1ccc(Cl)c([N+](=O)[O-])c1)c1ccccc1 (centres undefined) | i | i | -7* | i | i
COC(=O)c1cc(OC(=O)c2ccc(=O)[nH]c2)cc(C(=O)OC)c1 | i | i | i | i | i
Cc1ccc(C)c(NC(=O)c2cc(=O)c3ccccc3o2)c1 | i | 12* | i | i | i
CC(C)(C)Cc1nc2ccccc2n1CCc1ccccc1 | i | i | -7* | i | i
